Only some compounds are listed: those with a hit (about 4.1% of all), similar ones and a draw of the others.
DNA FID counter: fluorescent intercalator displacement, NS3 helicase counter-screen. DNA fluorescent intercalator displacement, fluorescence. inhibition, % at 7.9 µM. 290,000 tested, 0.17% active. AID 1845; in the data active means inhibition above about 37%;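 further: higher means more ethidium bromide displaced from hairpin DNA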
NS3 helicase inh: HCV NS3 helicase inhibition | NS3 helicase DNA unwinding, Cy5 molecular beacon fluorescence | inhibition, % at 10.9 µM | 290,000 tested, 0.56% active | AID 1800;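 active means inhibition above the mean of all tested compounds plus 3 SD, set per campaign, cut at about 35% in these data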
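Test system: hepatitis C virus NS3 helicase domain fragment enzyme. Also added: annealed dual-labelled DNA beacon duplex, ATP-started. Timing: 60 min unwinding reaction at 25 °C after ATP addition. Technique: Cy5 fluorescence. Measure: % inhibition of unwinding.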
MEKK3 PB1 HTS: MEKK3-MEK5 PB1 interaction, increase or decrease; binding response (% of control), % at 10 µM; bead-based flow cytometry, Alexa488-MEK5 binding to MEKK3; actives lie on both sides; 0 = blocked by unlabeled MEK5, 100 = vehicle; 290,000 tested, 1.4% active; Q99759;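 active means binding response more than 3 SD above or below the average of its plate-row segment, actives on both sides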;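 further: Alexa488 bead fluorescence after subtracting the streptavidin-only scavenger bead signal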
Target sequence (Q99759 whole entry, looked up): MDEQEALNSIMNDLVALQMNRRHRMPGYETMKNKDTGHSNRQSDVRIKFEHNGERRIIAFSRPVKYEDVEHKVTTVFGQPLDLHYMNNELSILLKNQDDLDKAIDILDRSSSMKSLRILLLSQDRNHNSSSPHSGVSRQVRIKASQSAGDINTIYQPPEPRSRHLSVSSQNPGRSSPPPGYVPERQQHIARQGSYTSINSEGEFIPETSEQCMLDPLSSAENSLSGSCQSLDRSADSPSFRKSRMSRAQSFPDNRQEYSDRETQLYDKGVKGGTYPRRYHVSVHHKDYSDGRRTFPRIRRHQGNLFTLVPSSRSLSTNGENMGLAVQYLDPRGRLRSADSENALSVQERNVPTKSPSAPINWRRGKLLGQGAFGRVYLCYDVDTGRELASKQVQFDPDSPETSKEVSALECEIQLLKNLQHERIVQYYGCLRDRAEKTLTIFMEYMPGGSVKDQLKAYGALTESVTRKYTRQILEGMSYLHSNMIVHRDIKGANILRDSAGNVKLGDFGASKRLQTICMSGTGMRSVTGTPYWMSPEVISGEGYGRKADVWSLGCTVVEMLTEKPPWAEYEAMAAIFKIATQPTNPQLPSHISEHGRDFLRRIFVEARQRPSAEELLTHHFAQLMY
T cruzi repl: T. cruzi replication inhibition; 300,000 tested, 1.4% active; inhibition, % (test concentration not listed); T. cruzi beta-gal in NIH3T3, luminescence, 90 h; AID 1885;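 active means mean inhibition across valid replicates above about 55%, limit read from the data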;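 further: signal also drops with host cell toxicity which is not excluded here; higher percent means less beta-gal luminescence so fewer parasites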
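System: mouse NIH/3T3 fibroblasts infected with β-gal-expressing T. cruzi Tulahuen C4 / Input: NIH/3T3 cells, 5,000 per well / Buffer or medium: Low-serum DMEM with 2% FBS / Probe or stimulus: 5000 reporter trypomastigotes per well / Schedule: ≥90 h infection period, 3 h prior cell attachment / Measured by: GalScreen luminescence, 60 min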
MEKK2mut PB1 HTS: signal of MEK5 binding to mutant human MEKK2 PB1 domain. bead flow cytometry, Alexa488-MEK5 binding to MEKK2 mutant. percent response, % at 10 µM. 290,000 tested, 0.35% active. AID 1530; in the data active means percent response above about 24%, passing the limit was not always enough
MEKK2wt PB1 HTS: raises or lowers MEK5 binding to wildtype human MEKK2 PB1 domain; 290,000 tested, 1.1% active; bead flow cytometry, Alexa488-MEK5 binding to MEKK2 WT; actives lie on both sides; Q9Y2U5; binding response (% of control), % at 10 µM; in the data active means binding response below about 67% or above about 130%
MEKK2wt confirm: raises or lowers MEK5 binding to wildtype human MEKK2, retest; shares compounds with MEKK3 PB1 HTS; bead flow cytometry, Alexa488-MEK5 binding to MEKK2 WT; actives lie on both sides; binding response (% of control), % at 10 µM; 5,900 tested, 2.4% active; in the data active means binding response below about 16% or above about 210%; inactive means in between
MEKK2mut confirm: signal of MEK5 binding to mutant human MEKK2, retest | shares compounds with MEKK3 PB1 HTS | bead flow cytometry, Alexa488-MEK5 binding to MEKK2 mutant | percent response, % at 10 µM | 5,900 tested, 2% active | AID 1893; in the data active means percent response mostly above about 71%, no sharp cut-off; inactive means mostly below about 38%;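 further: higher means compound restores mutant binding toward wildtype level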
MEKK3-MEK5 inh: MEKK3-MEK5 PB1 inhibition, single concentration confirmation; 5,900 tested, 1.8% active; shares compounds with MEKK3 PB1 HTS; binding response (% of control), % at 10 µM; bead flow cytometry, Alexa488-MEK5 binding to MEKK3; stronger effect = lower value; AID 1894;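 active means binding response below 72% of control, or above a set upper limit, though filed actives all read lower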
A number is an active result; - = inactive; . = no result shown; ! = not confirmed by another sample; [ ] = another dose, or the depositor's remark.

SMILES | DNA FID counter | NS3 helicase inh | MEKK3 PB1 HTS | T cruzi repl | MEKK2mut PB1 HTS | MEKK2wt PB1 HTS | MEKK2wt confirm | MEKK2mut confirm | MEKK3-MEK5 inh
Cc1cccc(Nc2nnc(SCC(=O)NC3CCCc4ccccc43)s2)c1 (stereo not drawn) | - | - | 3.0[inhibitor] | - | - | 3.0[inhibitor] | - | - | -
CCC12CC3CC(C1)CC(C(=O)NNC(N)=O)(C3)C2 | - | - | 128.0 | - | - | - | - | - | -
CC(C)(C)c1ccc(/C=N/NC(=O)c2ccccn2)cc1 | - | - | - | - | 86.0 | . | - | - | -
CCOc1ccc(NCC(=O)Nc2ccc(Cl)cc2C)cc1 | - | - | - | - | - | - | . | . | .
CN(C)CCCN1C(=O)CSC1c1ccccc1 (stereo not drawn) | - | - | - | - | - | - | . | . | .
Cc1cc(C)cc(NS(=O)(=O)c2cccs2)c1 | - | - | - | - | - | - | . | . | .
Cc1cccc(Cc2c(C)nc3nc(SCC(=O)NCc4ccco4)nn3c2C)c1 | - | - | 126 | - | - | - | - | - | -
Cc1cccc2cc(/C=N/Nc3ccc(C(=O)O)cc3)c(Cl)nc12 | - | - | 66[inhibitor] | - | - | - | - | - | -
CCOc1ccc(-n2c(COc3ccccc3)nnc2SCC(N)=O)cc1 | - | - | 122.0 | - | - | - | - | - | -
CC(C)CNC(=O)c1ccccc1NC(=O)CCSc1ccccc1 | - | - | - | - | - | - | . | . | .
NC(=S)Nc1cccc(O)c1 | - | - | - | - | - | - | . | . | .
COc1ccc(N(CC(=O)NC2CCCC2)C(=O)Cn2nnc(-c3ccc(OC)c(OC)c3)n2)c(OC)c1 | - | - | - | - | - | - | . | . | .
Cc1[nH]c2ccc(-c3nnc(SCC(=O)c4ccc(F)cc4)o3)cc2c1C | - | - | - | - | - | - | . | . | .
Cc1ccc(CSc2nc3c(c(=O)[nH]2)CCC3)cc1 | - | - | - | - | - | - | . | . | .
COc1ccc(N2CCn3c2nc2c3c(=O)n(CCc3ccccc3)c(=O)n2C)c(OC)c1 | - | - | - | - | - | - | . | . | .
COc1ccc(Nc2nccc(-c3cccc(N)c3)n2)cc1 | - | - | - | - | - | - | . | . | .
CSc1ncc(Cl)c(C(=O)Nc2cccc3ccccc23)n1 | - | - | 128 | - | - | - | - | - | -
Cc1ccccc1OCc1n[nH]c(=S)n1-c1cccc(Cl)c1 | - | - | - | - | 24 | - | - | - | -
COc1ccc(C2=NN(C(=O)c3cccs3)C(c3ccccc3O)C2)cc1 (stereo not drawn) | - | - | 50.0[inhibitor] | 60.5 | - | - | - | - | -
Cc1[nH]c2ccccc2c1/C=N/NS(=O)(=O)c1ccccc1 | - | - | - | - | - | - | . | . | .
CCOC(=O)C(=NCCOC)NNc1cc(Cl)ccc1Cl | - | - | 140 | - | - | - | - | - | -
O=C(NC1CCCC1)c1ccccc1OCc1ccccc1 | - | - | 63[inhibitor] | - | - | - | - | - | -
Cc1ccccc1NC1=C/C(=N\S(=O)(=O)c2ccc(C(=O)O)cc2)c2ccccc2C1=O | - | - | - | - | - | - | . | . | .
CC(=O)NS(=O)(=O)c1ccc(N=c2ssc3c2-c2cc(C)ccc2NC3(C)C)cc1 | - | - | 129.0 | - | - | - | - | - | -
CS(=O)(=O)N1CCN(c2ccc([N+](=O)[O-])cc2F)CC1 | - | - | 75[inhibitor] | - | - | - | - | - | -
SMILES | DNA FID counter | NS3 helicase inh | MEKK3 PB1 HTS | T cruzi repl | MEKK2mut PB1 HTS | MEKK2wt PB1 HTS | MEKK2wt confirm | MEKK2mut confirm | MEKK3-MEK5 inh
Cc1coc2c(C)c3oc(=O)c(CCC(=O)N4CCC(C(=O)NCCCC(=O)O)(c5ccccc5)CC4)c(C)c3cc12 | - | - | - | - | - | - | . | . | .
Cc1ccc(S(=O)(=O)N2CCNC(=O)CC2)cc1 | - | - | - | . | - | - | . | . | .
O=[N+]([O-])c1ccc(C2=NN(c3ccccc3)C(c3ccco3)C2)cc1 (stereo not drawn) | - | - | - | - | 124 | 33 | - | - | -
Cc1ccccc1CN1CCC(CNC(=O)C2CCCN(c3ncnc4c3nc3n4CCCCC3)C2)CC1 (stereo not drawn) | - | - | - | - | - | - | . | . | .
COc1cc(Cl)c(CN2CCC(CO)(CCOc3ccccc3)CC2)cc1OC | - | - | - | - | - | - | . | . | .
Cc1ccc2oc(=O)c3cc(C(=O)NCCCN4CCCCCC4)sc3c2c1 | - | - | - | - | - | - | . | . | .
Cc1ccc(C(=O)CC(C(=O)O)n2cnc([N+](=O)[O-])n2)cc1 (stereo not drawn) | - | - | 49[inhibitor] | - | - | - | - | - | -
COc1cc(/C=C/C(=O)OCC(=O)Nc2ccc(C)c(S(=O)(=O)N3CCCCC3)c2)ccc1O | - | - | 147 | - | - | - | - | - | -
CCOC(=O)C1CCN(C(=O)CSc2nc3ncccc3[nH]2)CC1 | - | - | - | - | - | - | . | . | .
CCOC(=O)/C(=N\Nc1ccc(Cl)cc1)c1csc(Nc2ccccc2)n1 | - | - | - | 64.6 | - | 135.0 | - | - | -
CCOC(=O)CCC(NC(=O)CCCCCCCCC(=O)NC(CCC(=O)OCC)C(=O)OCC)C(=O)OCC (stereo not drawn) | - | - | - | - | - | - | . | . | .
CCCn1c(N2CCN(C(=O)N3CCCCC3)CC2)nc2ccccc21 | - | - | 2.0[inhibitor] | - | - | 2.0[inhibitor] | - | - | -
c1ccc2c(c1)OC(CCCN1CCCCC1)c1ccccc1S2 (stereo not drawn) | 37.5 | - | - | - | 27.0 | 141.0 | - | - | -
CCOc1ccccc1C(=O)Nc1ccccc1O | - | - | 78.0[inhibitor] | - | - | - | - | - | -
COC(=O)c1ccc(C(=O)Nc2ccc3c(c2)C(=O)NC3=O)cc1 | - | - | 60.0[inhibitor] | - | - | 69.0[inhibitor] | - | - | -
CCCNC(=S)NC1CC2CCC(C1)N2Cc1ccccc1 (stereo not drawn) | - | - | 82[inhibitor] | - | - | - | - | - | -
N/C(=N\OS(=O)(=O)c1ccccc1)c1cccnc1 | - | - | 130.0 | . | - | - | - | - | -

Screening data (PubChem)
